Activity calls are given as the source filed them. The calls are words filed in the database; no cut-off is given here.
What was measured:
D(2) dopamine receptor = D(2) dopamine receptor (Homo sapiens, UniProt P14416); experiment: biochemical; format: cell-based, CHOp
D(3) dopamine receptor = D(3) dopamine receptor (Homo sapiens, UniProt P35462); experiment: Displacement of [3H]YM-09151-2 from human dopamine D3 receptor expressed in CHOp cells; format: cell-based
D(1A) dopamine receptor = D(1A) dopamine receptor (Homo sapiens, UniProt P21728); experiment: Displacement of [3H]SCH-23390 from human dopamine D1 receptor expressed in LHD1 cells; format: cell-based
Chain of D(1A) dopamine receptor (P21728 whole entry): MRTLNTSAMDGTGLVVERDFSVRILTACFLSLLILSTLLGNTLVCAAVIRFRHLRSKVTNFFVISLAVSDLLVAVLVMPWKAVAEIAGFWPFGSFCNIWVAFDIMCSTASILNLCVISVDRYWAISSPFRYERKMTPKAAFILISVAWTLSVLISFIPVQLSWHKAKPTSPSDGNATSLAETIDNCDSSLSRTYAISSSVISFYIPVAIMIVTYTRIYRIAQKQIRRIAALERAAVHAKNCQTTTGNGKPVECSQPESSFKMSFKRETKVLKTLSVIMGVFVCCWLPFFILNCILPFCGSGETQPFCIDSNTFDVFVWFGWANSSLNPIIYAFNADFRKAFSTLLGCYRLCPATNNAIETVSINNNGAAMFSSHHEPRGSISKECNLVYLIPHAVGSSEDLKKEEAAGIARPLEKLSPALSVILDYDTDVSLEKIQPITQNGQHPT

Mus musculus [1] = experiment: Analgesic activity in CD1 mouse assessed as inhibition of acetic acid induced writhing dosed subcutaneously 30 mins before acetic acid challenge; format: functional
Method in brief: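 Mice received the drug subcutaneously across a range of doses, then underwent the acetic acid induced writhing test. Inhibition of writhing was scored against a control group. Data are mean SEM, n = 5−6 mice per group. ED₅₀ was taken from the dose–response curve.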

[2] = target: Delta-type opioid receptor (Homo sapiens, UniProt P41143); experiment: Displacement of [3H]pCl-DPDPE from human delta opioid receptor expressed in CHO cell membranes incubated for 60 mins by liquid scintillation counting
Chain of Delta-type opioid receptor (P41143 whole entry): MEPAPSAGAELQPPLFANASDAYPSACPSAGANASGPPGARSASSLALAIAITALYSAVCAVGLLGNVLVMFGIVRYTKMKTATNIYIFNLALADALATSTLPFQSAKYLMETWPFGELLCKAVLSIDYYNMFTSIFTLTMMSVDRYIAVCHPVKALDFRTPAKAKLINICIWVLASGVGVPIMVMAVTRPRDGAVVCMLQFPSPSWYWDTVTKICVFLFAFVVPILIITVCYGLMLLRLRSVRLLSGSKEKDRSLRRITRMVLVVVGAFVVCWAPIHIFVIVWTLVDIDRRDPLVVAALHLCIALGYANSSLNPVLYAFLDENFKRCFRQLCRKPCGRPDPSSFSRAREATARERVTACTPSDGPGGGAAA

Mus musculus [3] = experiment: Analgesic activity in CD1 mouse assessed as inhibition of acetic acid induced writhing at 2.5 mg/kg, sc dosed 30 mins before acetic acid challenge in presence of 20 mg/kg, sc KOP receptor antagonist nor-BNI; format: functional, organism-based
Mu-type opioid receptor = Mu-type opioid receptor (Homo sapiens, UniProt P35372); experiment: Displacement of [3H]DAMGO from human mu opioid receptor expressed in CHO cell membranes incubated for 60 mins by liquid scintillation counting
Chain of Mu-type opioid receptor (P35372 whole entry): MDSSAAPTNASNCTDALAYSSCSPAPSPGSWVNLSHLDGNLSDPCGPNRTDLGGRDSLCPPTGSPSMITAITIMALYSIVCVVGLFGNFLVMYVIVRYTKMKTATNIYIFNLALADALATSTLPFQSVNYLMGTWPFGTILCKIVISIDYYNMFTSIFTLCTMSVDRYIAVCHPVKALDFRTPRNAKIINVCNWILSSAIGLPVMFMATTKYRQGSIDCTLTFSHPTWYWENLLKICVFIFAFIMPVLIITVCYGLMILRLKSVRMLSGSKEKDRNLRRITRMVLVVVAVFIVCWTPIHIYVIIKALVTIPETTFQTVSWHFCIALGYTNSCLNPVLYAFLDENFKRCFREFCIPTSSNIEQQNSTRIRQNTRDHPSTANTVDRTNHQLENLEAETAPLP

[4] = target: T1, Kappa-type opioid receptor (Homo sapiens, UniProt P41145); experiment: Displacement of [3H]U69,593 from human kappa opioid receptor expressed in CHO cell membranes incubated for 60 mins by liquid scintillation counting
T1 sequence (P41145 whole entry): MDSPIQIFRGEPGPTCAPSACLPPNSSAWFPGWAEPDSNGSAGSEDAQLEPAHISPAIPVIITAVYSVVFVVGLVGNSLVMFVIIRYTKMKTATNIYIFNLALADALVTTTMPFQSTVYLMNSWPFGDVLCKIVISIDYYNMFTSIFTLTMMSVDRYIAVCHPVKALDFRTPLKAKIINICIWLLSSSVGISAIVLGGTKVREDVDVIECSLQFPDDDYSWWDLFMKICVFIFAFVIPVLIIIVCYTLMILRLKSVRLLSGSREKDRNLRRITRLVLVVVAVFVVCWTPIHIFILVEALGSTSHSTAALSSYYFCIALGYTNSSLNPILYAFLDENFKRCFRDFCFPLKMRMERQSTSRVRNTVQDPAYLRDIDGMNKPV

[5] = target: T1, Kappa-type opioid receptor; experiment: Agonist activity at human kappa opioid receptor expressed in CHO cell membranes incubated for 60 mins by [35S]GTPgammaS binding assay; format: functional
[6] = target: Kappa-type opioid receptor (Cavia porcellus, UniProt P41144); experiment: Displacement of [3H]ethylketocyclazocine from kappa opioid receptor in guinea pig brain
Chain of Kappa-type opioid receptor (Cavia porcellus, UniProt P41144) (P41144 whole entry): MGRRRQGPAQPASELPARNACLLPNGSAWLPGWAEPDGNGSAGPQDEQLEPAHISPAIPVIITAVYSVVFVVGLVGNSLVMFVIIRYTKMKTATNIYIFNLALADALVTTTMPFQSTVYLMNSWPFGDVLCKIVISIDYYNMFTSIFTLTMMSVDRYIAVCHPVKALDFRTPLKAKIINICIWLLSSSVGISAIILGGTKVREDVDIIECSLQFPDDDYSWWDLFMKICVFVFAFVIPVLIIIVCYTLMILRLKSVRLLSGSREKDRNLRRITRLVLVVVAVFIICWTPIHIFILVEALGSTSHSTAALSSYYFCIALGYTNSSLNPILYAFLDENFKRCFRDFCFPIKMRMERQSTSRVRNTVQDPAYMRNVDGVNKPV

Chain of D(2) dopamine receptor (P14416 whole entry): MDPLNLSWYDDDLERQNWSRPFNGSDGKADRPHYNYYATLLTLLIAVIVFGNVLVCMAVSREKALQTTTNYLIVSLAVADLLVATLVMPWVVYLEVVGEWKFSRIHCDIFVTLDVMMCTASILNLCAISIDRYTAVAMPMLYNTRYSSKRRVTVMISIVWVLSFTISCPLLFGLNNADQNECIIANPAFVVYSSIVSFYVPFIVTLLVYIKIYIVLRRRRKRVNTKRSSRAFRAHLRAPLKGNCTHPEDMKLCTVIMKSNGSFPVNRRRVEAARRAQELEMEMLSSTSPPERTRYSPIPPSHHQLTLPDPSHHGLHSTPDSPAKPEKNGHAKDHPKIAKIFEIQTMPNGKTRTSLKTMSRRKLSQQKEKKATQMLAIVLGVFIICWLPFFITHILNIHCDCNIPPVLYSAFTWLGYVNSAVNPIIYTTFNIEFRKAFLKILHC
Chain of D(3) dopamine receptor (P35462 whole entry): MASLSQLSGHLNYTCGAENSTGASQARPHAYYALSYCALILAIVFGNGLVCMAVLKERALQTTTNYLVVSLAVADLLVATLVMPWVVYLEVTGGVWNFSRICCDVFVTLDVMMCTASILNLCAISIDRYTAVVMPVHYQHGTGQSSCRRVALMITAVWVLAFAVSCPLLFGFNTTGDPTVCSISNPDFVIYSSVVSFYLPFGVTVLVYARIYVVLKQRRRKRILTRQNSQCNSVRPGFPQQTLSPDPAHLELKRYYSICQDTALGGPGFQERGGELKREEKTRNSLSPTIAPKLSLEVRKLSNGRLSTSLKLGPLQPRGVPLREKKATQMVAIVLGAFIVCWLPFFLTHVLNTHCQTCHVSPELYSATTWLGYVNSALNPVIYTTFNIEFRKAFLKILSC

Row | Ki (Mu-type opioid receptor) [nM] | Ki [4] [nM] | EC50 [5] [nM] | SMILES | Ki (D(2) dopamine receptor) [nM] | Ki (D(3) dopamine receptor) [nM] | Ki (D(1A) dopamine receptor) [nM] | Activity (Mus musculus [1]) | ED50 (Mus musculus [1]; CD1, sc) [mg/kg] | Ki [2] [nM] | Activity (Mus musculus [3]) | IC50 [6] [nM]
1 | – | – | – | Oc1cccc(CCN(CCc2ccccc2)CC2CCC2)c1 | 450 | 282 | > 10000 | Dose-dependent effect | 1.91 | > 10000 | inactive | –
2 | – | – | – | Oc1cccc(CCN(CCc2ccccc2)CC2CC2)c1 | 118 | 168 | > 10000 | – | – | > 10000 | – | –
3 | 325 | 12.6 | 86.4 | CCCCCN(CCc1ccccc1)CCc1cccc(O)c1 | 1420 | 1100 | > 10000 | – | – | 1320 | – | –
4 | 412 | 10.9 | 46.2 | CCCCN(CCc1ccccc1)CCc1cccc(O)c1 | 1230 | 1150 | > 10000 | – | – | 2430 | – | –
5 | 788 | 141 | 647 | CCCCCCN(CCc1ccccc1)CCc1cccc(O)c1 | 831 | 1150 | > 10000 | – | – | 3570 | – | –

Row | SMILES | Ki (Mu-type opioid receptor) [nM] | Ki [4] [nM] | EC50 [5] [nM] | Ki (D(2) dopamine receptor) [nM] | Ki (D(3) dopamine receptor) [nM] | Ki (D(1A) dopamine receptor) [nM] | Activity (Mus musculus [1]) | ED50 (Mus musculus [1]; CD1, sc) [mg/kg] | Ki [2] [nM] | Activity (Mus musculus [3]) | IC50 [6] [nM]
6 | CCCN(CCc1ccccc1)CCc1cccc(O)c1 | 594 | 8.13 | 49.1 | 64.4 | 21.8 | > 10000 | – | – | 3710 | – | 57

— ChEMBL document CHEMBL2177058 (J Med Chem, 2012)
